Test results published in the array DNA melting data of Ke et al. (doi:10.1101/2024.01.08.574731).

How the values were obtained:
[1] = folding enthalpy; higher = less favourable; fluorescence melt of hairpins on a sequencing array, two-state fit; details: sodium 0.088 M
Outline: (§1)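 On a sequenced MiSeq flow cell, library hairpins with annealed Cy3 and quencher oligos were imaged for Cy3 fluorescence in 2.5 °C steps up to 60 °C, in 50 mM Na-HEPES pH 8.0, 25 mM NaCl. Normalisation used pre-quench Cy3 and control constructs. Bootstrapped two-state fits gave melting temperature and folding enthalpy, combined by inverse variance across four replicates and with fitted temperatures raised by 9.35 °C to match UV melts.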

[2] = melting temperature; fluorescence melt of hairpins on a sequencing array, two-state fit, raised by 9.35 °C to match UV melts; details: sodium 0.088 M
Outline: as §1

Sequence | folding enthalpy [1] | Tm [2]
GATCGTTGTCACGATC ((((((....)))))) | -40.9 kcal/mol | 54.9 °C
GATCGTTTTTACGATC ((((((....)))))) | -44.7 kcal/mol | 56.9 °C
GATCTAAAATAGATC ((((((...)))))) | -17.1 kcal/mol | 38.6 °C
GATCTAAAGATAGATC ((((((....)))))) | -16.5 kcal/mol | 30.6 °C
GATCTAACAGTAGATC ((((((....)))))) | -15.6 kcal/mol | 36.5 °C
GATCTAACATAGATC ((((((...)))))) | -33.1 kcal/mol | 39.5 °C
GATCTAACCTTAGATC ((((((....)))))) | -39.6 kcal/mol | 42.2 °C
GATCTAAGATAGATC ((((((...)))))) | -20.6 kcal/mol | 37.9 °C
GATCTAAGCGTAGATC ((((((....)))))) | -27 kcal/mol | 36.9 °C
GATCTAAGGTTAGATC ((((((....)))))) | -31.6 kcal/mol | 39.3 °C
GATCTAATATAGATC ((((((...)))))) | -28.6 kcal/mol | 38.8 °C
GATCTAATCGTAGATC ((((((....)))))) | -13.7 kcal/mol | 36.1 °C
GATCTAATCTAGATC ((((((...)))))) | -28.2 kcal/mol | 38.8 °C
GATCTAATGGTAGATC ((((((....)))))) | -27 kcal/mol | 35.4 °C
GATCTAATTTAGATC ((((((...)))))) | -30.8 kcal/mol | 41.4 °C
GATCTACAAGTAGATC ((((((....)))))) | -34.2 kcal/mol | 48.2 °C
GATCTACAGTAGATC ((((((...)))))) | -38.7 kcal/mol | 39.3 °C
GATCTACAGTTAGATC ((((((....)))))) | -29.3 kcal/mol | 38.3 °C
GATCTACATCTAGATC ((((((....)))))) | -30.7 kcal/mol | 36.8 °C
GATCTACCAATAGATC ((((((....)))))) | -25.6 kcal/mol | 38.1 °C
GATCTACCCGTAGATC ((((((....)))))) | -42.1 kcal/mol | 50.8 °C
GATCTACCCTAGATC ((((((...)))))) | -24.7 kcal/mol | 40.7 °C
GATCTACCGGTAGATC ((((((....)))))) | -43.4 kcal/mol | 53.2 °C
GATCTACGGTTAGATC ((((((....)))))) | -30.3 kcal/mol | 37.8 °C

Sequence | folding enthalpy [1] | Tm [2]
GATCTACGTTAGATC ((((((...)))))) | -24.8 kcal/mol | 38.3 °C
GATCTACTACTAGATC ((((((....)))))) | -31.4 kcal/mol | 37.5 °C
GATCTACTAGTAGATC ((((((....)))))) | -46.8 kcal/mol | 51.7 °C
GATCTACTCCTAGATC ((((((....)))))) | -33 kcal/mol | 39.5 °C
GATCTAGACTAGATC ((((((...)))))) | -36.6 kcal/mol | 40.8 °C
GATCTAGATCTAGATC ((((((....)))))) | -37.3 kcal/mol | 47.5 °C
GATCTAGATTTAGATC ((((((....)))))) | -28.4 kcal/mol | 38.4 °C
GATCTAGCATAGATC ((((((...)))))) | -36.5 kcal/mol | 50.8 °C
GATCTAGCTTTAGATC ((((((....)))))) | -26.7 kcal/mol | 38.8 °C
GATCTAGGAAACTAGATC (((((((....))))))) | -43.1 kcal/mol | 51.9 °C
GATCTAGGAAACTGGATC ((((.((....)).)))) | -34 kcal/mol | 41.8 °C
GATCTAGGCTAGATC ((((((...)))))) | -55.2 kcal/mol | 45.5 °C
GATCTAGGTTTAGATC ((((((....)))))) | -28.5 kcal/mol | 41.1 °C
GATCTAGTCGTAGATC ((((((....)))))) | -27.9 kcal/mol | 44.3 °C
GATCTAGTCTTAGATC ((((((....)))))) | -39.3 kcal/mol | 45 °C
GATCTAGTGCTAGATC ((((((....)))))) | -31.1 kcal/mol | 44.3 °C
GATCTAGTGTAGATC ((((((...)))))) | -26.4 kcal/mol | 38.5 °C
GATCTAGTTTAGATC ((((((...)))))) | -30.3 kcal/mol | 40.7 °C
GATCTATAAGTAGATC ((((((....)))))) | -35.6 kcal/mol | 41.6 °C
GATCTATAATTAGATC ((((((....)))))) | -25.5 kcal/mol | 39.9 °C
GATCTATATGTAGATC ((((((....)))))) | -35.4 kcal/mol | 45.5 °C
GATCTATCACTAGATC ((((((....)))))) | -31.9 kcal/mol | 38.6 °C
GATCTATCAGTAGATC ((((((....)))))) | -32.5 kcal/mol | 40.4 °C
GATCTATGAATAGATC ((((((....)))))) | -32.6 kcal/mol | 43.2 °C

Sequence | folding enthalpy [1] | Tm [2]
GATCTATGCGTAGATC ((((((....)))))) | -41.5 kcal/mol | 48.2 °C
GATCTATGCTAGATC ((((((...)))))) | -23.4 kcal/mol | 40.4 °C
GATCTATGGTAGATC ((((((...)))))) | -28.9 kcal/mol | 36.9 °C
GATCTATGTGTAGATC ((((((....)))))) | -49.8 kcal/mol | 48 °C
GATCTATTAGTAGATC ((((((....)))))) | -33.8 kcal/mol | 44.4 °C
GATCTATTATAGATC ((((((...)))))) | -33.4 kcal/mol | 41.9 °C
GATCTATTCATAGATC ((((((....)))))) | -35.8 kcal/mol | 49.9 °C
GATCTATTCCTAGATC ((((((....)))))) | -29.9 kcal/mol | 40.4 °C
GATCTATTGGTAGATC ((((((....)))))) | -30.4 kcal/mol | 44.2 °C
GATCTATTGTTAGATC ((((((....)))))) | -35.9 kcal/mol | 42.5 °C
GATCTATTTTAGATC ((((((...)))))) | -32.7 kcal/mol | 41.7 °C
GATCTCAAAGAGATC ((((((...)))))) | -37.6 kcal/mol | 55.2 °C
GATCTCAACAGAGATC ((((((....)))))) | -44.3 kcal/mol | 54.9 °C
GATCTCAATAGAGATC ((((((....)))))) | -38.5 kcal/mol | 53.3 °C
GATCTCAATCGAGATC ((((((....)))))) | -43.7 kcal/mol | 52.2 °C
GATCTCAATTGAGATC ((((((....)))))) | -38 kcal/mol | 53.1 °C
GATCTCACAGGAGATC ((((((....)))))) | -34 kcal/mol | 51.7 °C
GATCTCACCGAGATC ((((((...)))))) | -36.5 kcal/mol | 55.2 °C
GATCTCACGAGAGATC ((((((....)))))) | -39.5 kcal/mol | 52.3 °C
GATCTCACGCGAGATC ((((((....)))))) | -41.7 kcal/mol | 52.7 °C
GATCTCAGGTGAGATC ((((((....)))))) | -32.2 kcal/mol | 53.6 °C
GATCTCATACGAGATC ((((((....)))))) | -37.8 kcal/mol | 52.6 °C
GATCTCCAACGAGATC ((((((....)))))) | -39.3 kcal/mol | 49.8 °C
GATCTCCACTGAGATC ((((((....)))))) | -40.7 kcal/mol | 51.7 °C

Sequence | folding enthalpy [1] | Tm [2]
GATCTCCAGCGAGATC ((((((....)))))) | -30.6 kcal/mol | 50 °C
GATCTCCCACGAGATC ((((((....)))))) | -40.3 kcal/mol | 50.5 °C
GATCTCCCGAAAGGGATC (((..(((....)))))) | -9.21 kcal/mol | 29.6 °C
GATCTCCCGCGAGATC ((((((....)))))) | -32.3 kcal/mol | 52.7 °C
GATCTCCCGTGAGATC ((((((....)))))) | -35.4 kcal/mol | 52.5 °C
GATCTCCGAAAGGATATC (((.(((....))).))) | -31.9 kcal/mol | 39.3 °C
GATCTCCGAGGAGATC ((((((....)))))) | -37.8 kcal/mol | 60.4 °C
GATCTCCGCTGAGATC ((((((....)))))) | -32.5 kcal/mol | 53.1 °C
GATCTCCGGTGAGATC ((((((....)))))) | -35.5 kcal/mol | 52 °C
GATCTCCTGGAGATC ((((((...)))))) | -37.3 kcal/mol | 53.2 °C
GATCTCCTTGAGATC ((((((...)))))) | -40.6 kcal/mol | 54.4 °C
GATCTCGACAGAGATC ((((((....)))))) | -41.9 kcal/mol | 66.8 °C
GATCTCGAGGGAGATC ((((((....)))))) | -19.9 kcal/mol | 51.7 °C
GATCTCGCACGAGATC ((((((....)))))) | -44.6 kcal/mol | 61 °C
GATCTCGCCGAGATC ((((((...)))))) | -37 kcal/mol | 55.2 °C
GATCTCGCGAAAGCGATC (((..(((....)))))) | -5.91 kcal/mol | 28.1 °C
GATCTCGGCGAGATC ((((((...)))))) | -35.8 kcal/mol | 59.6 °C
GATCTCGGGCGAGATC ((((((....)))))) | -30.4 kcal/mol | 55.2 °C
GATCTCTAAAGAGATC ((((((....)))))) | -33.4 kcal/mol | 51.4 °C
GATCTCTACTGAGATC ((((((....)))))) | -41.6 kcal/mol | 53.2 °C
GATCTCTAGCGAGATC ((((((....)))))) | -23.1 kcal/mol | 49.9 °C
GATCTCTATTGAGATC ((((((....)))))) | -39.1 kcal/mol | 53 °C
GATCTCTCCTGAGATC ((((((....)))))) | -39.3 kcal/mol | 55 °C
GATCTCTCTCGAGATC ((((((....)))))) | -37.2 kcal/mol | 52 °C
